Laboratory results published in ChEMBL document CHEMBL1124255, “7-substituted 5-amino-1-cyclopropyl-6,8-difluoro-1,4-dihydro-4-oxo-3- quinolinecarboxylic acids: synthesis and biological activity of a new class of quinolone antibacterials” (J Med Chem, 1988).
In brackets after ≈: the same amount, converted by molar mass.

Tests used:
Streptococcus pneumoniae = test: Antibacterial activity against Streptococcus pneumoniae SV-1; assay type: functional
Summary of the method: (§1)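 Minimum inhibitory concentration measured by standard microtitration, run as part of a panel of 11 bacterial organisms.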

Escherichia coli [1] = test: Antibacterial activity against Escherichia coli H560; assay type: functional; summary of the method: as §1
Pseudomonas aeruginosa = test: Antibacterial activity against Pseudomonas aeruginosa UI-18; assay type: functional; summary of the method: as §1
Staphylococcus aureus [2] = test: Antibacterial activity against Staphylococcus aureus UC76; assay type: functional; summary of the method: as §1
Escherichia coli [3] = test: Median protective dose against Escherichia coli, determined in acute, lethal systemic infection in female charles river CD-1 mice (po); assay type: functional; parameters: PD50: unit not given here; conditions: for ED50: Escherichia coli, po, read-out: PD50
Summary of the method: (§2)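 Female Charles River CD-1 mice (18-22 g) were challenged intraperitoneally with about 100 median lethal doses in 0.5 mL 5% hog gastric mucin. Single compound doses in a twofold rising series were given in 0.5 mL at the time of challenge: sc as aqueous solution, po by gavage in 5% gum acacia. Groups of eight mice were used per dose. PD50 was estimated from survival percentages by log probit.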

Providencia rettgeri = test: Antibacterial activity against Providencia rettgeri M1771; assay type: functional; summary of the method: as §1
Klebsiella pneumoniae = test: Antibacterial activity against Klebsiella pneumoniae MGH-2; assay type: functional; summary of the method: as §1
Streptococcus pyogenes = test: Antibacterial activity against Streptococcus pyogenes C203; assay type: functional; summary of the method: as §1
Escherichia coli [4] = test: Median protective dose against Escherichia coli, determined in acute, lethal systemic infection in female charles river CD-1 mice (sc); assay type: functional; conditions: read-out: PD50; summary of the method: as §2
Enterococcus faecalis = test: Antibacterial activity against Streptococcus faecalis MGH-2; assay type: functional; summary of the method: as §1
Escherichia coli [5] = test: Antibacterial activity against Escherichia coli Vogel; assay type: functional; summary of the method: as §1
DNA gyrase = DNA gyrase (Escherichia coli, UniProt P0AES4+P0AES6); test: 50% inhibitory concentration against DNA-gyrase; assay type: protein-complex assay
Staphylococcus aureus [6] = test: Antibacterial activity against Staphylococcus aureus H-228; assay type: functional; summary of the method: as §1
Enterobacter cloacae = test: Antibacterial activity against Enterobacter cloacae MA2646; assay type: functional

Row | SMILES | MIC (Streptococcus pneumoniae) | MIC (Escherichia coli [1]) | MIC (Pseudomonas aeruginosa) | MIC (Staphylococcus aureus [2]) | ED50 (Escherichia coli [3]) | MIC (Providencia rettgeri) | MIC (Klebsiella pneumoniae) | MIC (Streptococcus pyogenes) | ED50 (Escherichia coli [4]) | MIC (Enterococcus faecalis) | MIC (Escherichia coli [5]) | IC50 (DNA gyrase) | MIC (Staphylococcus aureus [6]) | MIC (Enterobacter cloacae) | PD50 (Escherichia coli [3])
1 | CC1COc2c(N3CCN(C)CC3)c(F)c(N)c3c(=O)c(C(=O)O)cn1c23 (configuration not stated) | 3.1 µg/mL (≈ 8.24 µM) | 0.1 µg/mL (≈ 0.266 µM) | 0.8 µg/mL (≈ 2.13 µM) | 0.2 µg/mL (≈ 0.531 µM) | 7.5 mg/kg | 1.6 µg/mL (≈ 4.25 µM) | 0.4 µg/mL (≈ 1.06 µM) | 3.1 µg/mL (≈ 8.24 µM) | 4.6 mg/kg | 1.6 µg/mL (≈ 4.25 µM) | 0.2 µg/mL (≈ 0.531 µM) | 69.1 µM | 0.8 µg/mL (≈ 2.13 µM) | 0.8 µg/mL (≈ 2.13 µM) | 
2 | CNc1c(F)c(N2CCNCC2)c(F)c2c1c(=O)c(C(=O)O)cn2C1CC1 | 0.8 µg/mL (≈ 2.11 µM) | 0.025 µg/mL (≈ 0.0661 µM) | 1.6 µg/mL (≈ 4.23 µM) | 0.2 µg/mL (≈ 0.529 µM) | 1.5 mg/kg | 0.8 µg/mL (≈ 2.11 µM) | 0.1 µg/mL (≈ 0.264 µM) | 3.1 µg/mL (≈ 8.19 µM) | 0.8 mg/kg | 1.6 µg/mL (≈ 4.23 µM) | 0.1 µg/mL (≈ 0.264 µM) | 36.5 µM | 0.8 µg/mL (≈ 2.11 µM) | 0.1 µg/mL (≈ 0.264 µM) | 
3 | Nc1c(F)c(N2CCC(N)C2)c(F)c2c1c(=O)c(C(=O)O)cn2C1CC1 (configuration not stated) | 0.006 µg/mL (≈ 0.0165 µM) | 0.003 µg/mL (≈ 0.00823 µM) | 0.05 µg/mL (≈ 0.137 µM) | 0.006 µg/mL (≈ 0.0165 µM) | 1.6 mg/kg | 0.025 µg/mL (≈ 0.0686 µM) | 0.006 µg/mL (≈ 0.0165 µM) | 0.025 µg/mL (≈ 0.0686 µM) | 0.4 mg/kg | 0.025 µg/mL (≈ 0.0686 µM) | 0.006 µg/mL (≈ 0.0165 µM) | 7.14 µM | 0.013 µg/mL (≈ 0.0357 µM) | 0.006 µg/mL (≈ 0.0165 µM) | 
4 | CCNCC1CCN(c2c(F)c(N)c3c(=O)c(C(=O)O)cn(C4CC4)c3c2F)C1 (configuration not stated) | 0.003 µg/mL (≈ 0.00738 µM) | 0.013 µg/mL (≈ 0.032 µM) | 0.4 µg/mL (≈ 0.984 µM) | 0.003 µg/mL (≈ 0.00738 µM) |  | 0.05 µg/mL (≈ 0.123 µM) | 0.05 µg/mL (≈ 0.123 µM) | 0.013 µg/mL (≈ 0.032 µM) | 2.4 mg/kg | 0.025 µg/mL (≈ 0.0615 µM) | 0.05 µg/mL (≈ 0.123 µM) | 6.64 µM | 0.013 µg/mL (≈ 0.032 µM) | 0.05 µg/mL (≈ 0.123 µM) | 16
5 | NCC1CCN(c2c(F)c(N)c3c(=O)c(C(=O)O)cn(C4CC4)c3c2F)C1 (configuration not stated) | 0.003 µg/mL (≈ 0.00793 µM) | 0.003 µg/mL (≈ 0.00793 µM) | 0.1 µg/mL (≈ 0.264 µM) | 0.003 µg/mL (≈ 0.00793 µM) | 12 mg/kg | 0.05 µg/mL (≈ 0.132 µM) | 0.025 µg/mL (≈ 0.0661 µM) | 0.003 µg/mL (≈ 0.00793 µM) | 0.8 mg/kg | 0.013 µg/mL (≈ 0.0344 µM) | 0.013 µg/mL (≈ 0.0344 µM) | 7.66 µM | 0.006 µg/mL (≈ 0.0159 µM) | 0.025 µg/mL (≈ 0.0661 µM) | 
6 | O=C(O)c1cn(C2CC2)c2c(F)c(N3CCNCC3)c(F)cc2c1=O | 0.8 µg/mL (≈ 2.29 µM) | 0.025 µg/mL (≈ 0.0716 µM) | 0.2 µg/mL (≈ 0.573 µM) | 0.1 µg/mL (≈ 0.286 µM) |  | 0.1 µg/mL (≈ 0.286 µM) | 0.05 µg/mL (≈ 0.143 µM) | 0.8 µg/mL (≈ 2.29 µM) | 0.3 mg/kg | 0.4 µg/mL (≈ 1.15 µM) | 0.1 µg/mL (≈ 0.286 µM) | 8.02 µM | 0.4 µg/mL (≈ 1.15 µM) | 0.05 µg/mL (≈ 0.143 µM) | 0.45
7 | Nc1c(F)c(N2CCNCC2)c(F)c2c1c(=O)c(C(=O)O)cn2C1CC1 | 0.05 µg/mL (≈ 0.137 µM) | 0.003 µg/mL (≈ 0.00823 µM) | 0.025 µg/mL (≈ 0.0686 µM) | 0.013 µg/mL (≈ 0.0357 µM) | 0.8 mg/kg | 0.05 µg/mL (≈ 0.137 µM) | 0.025 µg/mL (≈ 0.0686 µM) | 0.2 µg/mL (≈ 0.549 µM) | 0.2 mg/kg | 0.05 µg/mL (≈ 0.137 µM) | 0.013 µg/mL (≈ 0.0357 µM) | 7.68 µM | 0.05 µg/mL (≈ 0.137 µM) | 0.013 µg/mL (≈ 0.0357 µM) | 
8 | CNCC1CCN(c2c(F)c(N)c3c(=O)c(C(=O)O)cn(C4CC4)c3c2F)C1 (configuration not stated) | 0.003 µg/mL (≈ 0.00765 µM) | 0.003 µg/mL (≈ 0.00765 µM) | 0.4 µg/mL (≈ 1.02 µM) | 0.006 µg/mL (≈ 0.0153 µM) | 7.5 mg/kg | 0.2 µg/mL (≈ 0.51 µM) | 0.05 µg/mL (≈ 0.127 µM) | 0.003 µg/mL (≈ 0.00765 µM) | 0.8 mg/kg | 0.025 µg/mL (≈ 0.0637 µM) | 0.025 µg/mL (≈ 0.0637 µM) | 7.65 µM | 0.013 µg/mL (≈ 0.0331 µM) | 0.05 µg/mL (≈ 0.127 µM) | 
